Assays:
[1] = biological target: Bifunctional dihydrofolate reductase-thymidylate synthase (Plasmodium falciparum (isolate K1 / Thailand), UniProt P13922); assay: Inhibition of the wild-type dihydrofolate reductase (DHFR)
Summary of the method: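 Assay at 25 °C: 50 mM TES pH 7.0, 75 mM β-mercaptoethanol, 1 mg/mL BSA, 100 µM H2folate and 100 µM NADPH. NADPH oxidation followed at 340 nm. Ki derived from IC50 as Ki(1+[S]/Km), assuming competitive inhibition.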

[2] = Antiplasmodial activity IC50 against Plasmodium falciparum K1CB1 DHFR double-mutant ([…])

Sequence of Bifunctional dihydrofolate reductase-thymidylate synthase (P13922 whole entry): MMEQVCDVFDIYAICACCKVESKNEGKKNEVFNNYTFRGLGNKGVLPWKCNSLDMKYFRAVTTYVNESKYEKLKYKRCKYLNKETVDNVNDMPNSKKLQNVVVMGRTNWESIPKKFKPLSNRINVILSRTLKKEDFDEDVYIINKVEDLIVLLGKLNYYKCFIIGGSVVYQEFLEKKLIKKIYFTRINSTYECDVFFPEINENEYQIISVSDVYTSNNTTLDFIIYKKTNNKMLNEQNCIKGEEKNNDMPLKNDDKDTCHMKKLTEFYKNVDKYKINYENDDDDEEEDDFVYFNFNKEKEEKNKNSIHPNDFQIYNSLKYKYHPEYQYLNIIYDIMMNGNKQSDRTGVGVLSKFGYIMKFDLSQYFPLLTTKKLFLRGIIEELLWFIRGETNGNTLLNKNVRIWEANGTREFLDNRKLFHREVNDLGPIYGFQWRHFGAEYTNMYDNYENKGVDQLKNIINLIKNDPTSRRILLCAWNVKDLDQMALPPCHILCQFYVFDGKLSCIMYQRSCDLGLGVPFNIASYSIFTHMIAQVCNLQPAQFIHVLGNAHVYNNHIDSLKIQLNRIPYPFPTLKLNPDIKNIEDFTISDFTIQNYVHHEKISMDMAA

Structure (SMILES)	Ki [1] [µM]	IC50 [2] [µM]
COc1cc(Cc2cnc(N)nc2N)cc(OC)c1OCc1ccccc1 [5-(4-Benzyloxy-3,5-dimethoxy-benzyl)-pyrimidine-2,4-diamine]	0.0042	30.1
COc1cc(Cc2cnc(N)nc2N)ccc1OCc1cc(OC)c(OC)c(OC)c1 [5-[3-Methoxy-4-(3,4,5-trimethoxy-benzyloxy)-benzyl]-pyrimidine-2,4-diamine]	0.0006	27.8
Nc1nc(N)c(-c2ccc(Cl)cc2)c(CCCc2ccccc2)n1 [5-(4-Chloro-phenyl)-6-(3-phenyl-propyl)-pyrimidine-2,4-diamine]	–	10.6
CCc1nc(N)nc(N)c1-c1ccc(OC)cc1	0.0009	> 25
CCc1nc(N)nc(N)c1-c1ccc2c(c1)OCO2 [5-Benzo[1,3]dioxol-5-yl-6-ethyl-pyrimidine-2,4-diamine]	–	21.5
CCc1nc(N)nc(N)c1-c1ccc(Cl)cc1Cl [5-(2,4-Dichloro-phenyl)-6-ethyl-pyrimidine-2,4-diamine]	0.0126	22.5
COc1cc(Cc2cnc(N)nc2N)ccc1OCCCc1ccccc1 [5-[3-Methoxy-4-(3-phenyl-propoxy)-benzyl]-pyrimidine-2,4-diamine]	0.0018	11.7
Nc1ncc(Cc2ccc(OCCCOc3cc(Cl)c(Cl)cc3Cl)cc2)c(N)n1 [5-{4-[3-(2,4,5-Trichloro-phenoxy)-propoxy]-benzyl}-pyrimidine-2,4-diamine]	0.0009	3.5
CCc1nc(N)nc(N)c1-c1ccc(Cl)c(Cl)c1	–	17.4
Cc1nc(N)nc(N)c1-c1cccc(Cl)c1 [5-(3-chlorophenyl)-6-methylpyrimidine-2,4-diamine]	–	4.8
Nc1ncc(-c2ccccc2)c(N)n1 [5-Phenyl-pyrimidine-2,4-diamine]	–	19.4
Nc1nc(N)c(-c2cccc(Cl)c2)c(CCOCCCOc2ccccc2)n1 [5-(3-chlorophenyl)-6-[2-(3-phenoxypropoxy)ethyl]pyrimidine-2,4-diamine]	–	3.3
Cc1nc(N)nc(N)c1-c1ccccc1	0.0109	30.8
CCc1nc(N)nc(N)c1-c1ccc(OCc2ccc(Cl)cc2Cl)c(OC)c1 [5-[4-(2,4-Dichloro-benzyloxy)-3-methoxy-phenyl]-6-ethyl-pyrimidine-2,4-diamine]	0.001	> 50
COC(=O)CCCc1nc(N)nc(N)c1-c1cccc(Cl)c1 [4-[2,6-Diamino-5-(3-chloro-phenyl)-pyrimidin-4-yl]-butyric acid methyl ester]	–	36.3
CCc1nc(N)nc(N)c1-c1cccc(Cl)c1 [5-(3-chlorophenyl)-6-ethylpyrimidine-2,4-diamine]	–	1.3

Structure (SMILES)	Ki [1] [µM]	IC50 [2] [µM]
COC(=O)CCCc1nc(N)nc(N)c1-c1ccccc1 [4-(2,6-Diamino-5-phenyl-pyrimidin-4-yl)-butyric acid methyl ester]	–	31.3
Cc1nc(N)nc(N)c1-c1ccc(Cl)cc1	0.002	60.1
CCc1nc(N)nc(N)c1-c1ccc(-c2ccccc2)cc1 [5-Biphenyl-4-yl-6-ethyl-pyrimidine-2,4-diamine]	0.188	4.4
COc1cc(COc2cc(Cc3cnc(N)nc3N)ccc2OCc2ccccc2)cc(OC)c1OC [5-[4-Benzyloxy-3-(3,4,5-trimethoxy-benzyloxy)-benzyl]-pyrimidine-2,4-diamine]	0.0121	17.5
COc1ccc(CCCc2nc(N)nc(N)c2-c2cccc(Cl)c2)cc1 [5-(3-Chloro-phenyl)-6-[3-(4-methoxy-phenyl)-propyl]-pyrimidine-2,4-diamine]	–	2.7
CCOc1c(Br)cc(-c2c(N)nc(N)nc2CC)cc1Br [5-(3,5-Dibromo-4-ethoxy-phenyl)-6-ethyl-pyrimidine-2,4-diamine]	0.007	17.4
Nc1nc(N)c(-c2ccccc2)c(CCCc2ccccc2)n1	–	2.3
CCc1nc(N)nc(N)c1-c1ccc(C(C)(C)C)cc1 [5-(4-tert-butylphenyl)-6-ethylpyrimidine-2,4-diamine]	0.0006	3.9
Nc1ncc(-c2ccc(Cl)cc2)c(N)n1 [5-(4-chlorophenyl)pyrimidine-2,4-diamine]	0.0024	26.2
CCc1nc(N)nc(N)c1-c1ccc(Br)cc1 [5-(4-bromophenyl)-6-ethylpyrimidine-2,4-diamine]	0.0003	25
CCCCCCc1nc(N)nc(N)c1-c1ccccc1 [6-hexyl-5-phenylpyrimidine-2,4-diamine]	–	1.3
COC(=O)CCCc1nc(N)nc(N)c1-c1ccc(Cl)cc1	–	22.3
CCc1nc(N)nc(N)c1-c1ccccc1	–	3.3
Nc1ncc(-c2cccc(Cl)c2)c(N)n1 [5-(3-Chloro-phenyl)-pyrimidine-2,4-diamine]	0.0063	8.8
Nc1nc(N)c(-c2cccc(Cl)c2)c(CCCc2ccccc2)n1	–	3
CCc1nc(N)nc(N)c1-c1ccc(C)cc1 [6-ethyl-5-(4-methylphenyl)pyrimidine-2,4-diamine]	–	12.7
